The list is not random: actives were taken first. Their share in the collection is about 4.8%.
HSF1 inh = HSF1 inhibition; NIH3T3-HGL HSE-luciferase, MG132-induced, luminescence 8 h; hits give low values; actives 0.77% (n = 300,000); activity change, negative = inhibition, % at 7.5 µM (by protocol);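 active = more than half of replicate wells show activity change below -50%, luminescence cut by over half; inconclusive = some wells, but at most half, below -50%; inactive = no replicate well below -50%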;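 note: luciferase reports HSF-1 transcriptional activity via heat shock element; 0% = median of DMSO wells and -100% = zero luminescence signal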
GPR7 antagonist = blocks human GPR7 receptor signaling | P48145 | GPR7-expressing cells, fluorescence antagonist assay | inhibition, % at 4.4 µM | actives 1.1% (n = 290,000) | AID 1861; in the data active = inhibition above about 16%, passing the limit was not always enough;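 note: cells stimulated with the agonist NPW; 0% = agonist with vehicle and 100% = vehicle without agonist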
Target sequence (P48145 whole entry, looked up): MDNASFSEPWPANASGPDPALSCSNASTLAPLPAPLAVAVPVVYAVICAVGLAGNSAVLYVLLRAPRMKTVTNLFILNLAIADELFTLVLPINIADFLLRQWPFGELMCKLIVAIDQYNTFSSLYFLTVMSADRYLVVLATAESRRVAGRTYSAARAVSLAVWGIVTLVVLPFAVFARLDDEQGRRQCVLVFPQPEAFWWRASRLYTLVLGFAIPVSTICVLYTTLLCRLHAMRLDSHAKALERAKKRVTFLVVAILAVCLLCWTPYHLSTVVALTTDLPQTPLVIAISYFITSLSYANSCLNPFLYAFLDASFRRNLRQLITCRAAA
HSF-1 act = increases HSF-1 driven luciferase reporter signal; NIH3T3-HGL HSF-1 luciferase reporter, MG132, 8 h; 100% = twice DMSO control signal; activation, % at 9 µM; actives 1.7% (n = 300,000); AID 504408;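 active = mean replicate activation of at least 50% with a set share of replicates each reaching 50%; inconclusive = only one of those two conditions met; inactive = mean below 50% and too few replicates reaching it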;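 note: 0% = median of the neutral control wells and 100% = twice that signal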
Jurkat NFkB inh = inhibitors of the PMA/ionomycin-induced NF-kB reporter in Jurkat cells; PMA/ionomycin-induced NF-kB luciferase reporter, luminescence; AID 435003; actives 0.53% (n = 330,000); inhibition, % at 4 µM; in the data active = inhibition above about 50%
T cruzi inh = T. cruzi replication inhibition | inhibition, % (test concentration not listed) | actives 1.4% (n = 300,000) | AID 1885 | T. cruzi beta-gal in NIH3T3, luminescence, 90 h;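 active = mean inhibition across valid replicates above about 55%, limit read from the data; inconclusive = mean below that limit but half or more replicates reach it; inactive = mean below it, under half of replicates reach it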;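 note: signal also drops with host cell toxicity which is not excluded here; 0% = plate median of DMSO wells and 100% = zero luminescence signal; higher percent means less beta-gal luminescence so fewer parasites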
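compound dosing = single 50 nL compound addition per well in DMSO | material = NIH/3T3 host cells with β-galactosidase reporter T. cruzi | input = 5,000 host fibroblasts per well | timing = ≥90 h infection period, 3 h prior cell attachment | read-out basis = percent inhibition of parasite-derived β-gal signal | detection = GalScreen β-gal luminescence, detergent lysis, 60 min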
697 NFkB inh = inhibitors of the PMA/ionomycin-induced NF-kB reporter in 697 B cells | inhibition, % at 4 µM | 697 B-cell NF-kB luciferase reporter, 16 h | actives 0.33% (n = 330,000); in the data active = inhibition above about 35%
697 NFkB conf = lowers PMA/ionomycin-induced NF-kB signal in 697 B cells; shares compounds with 697 NFkB inh; 697 B-cell NF-kB luciferase, 16 h; inhibition, % at 4 µM; actives 35% (n = 2,000); in the data active = inhibition mostly above about 28%, no sharp cut-off; inactive = mostly below about 22%
* hit, by the source's call; i = inactive; ? = inconclusive; · = no result shown.

SMILES	HSF1 inh	GPR7 antagonist	HSF-1 act	Jurkat NFkB inh	T cruzi inh	697 NFkB inh	697 NFkB conf
Cc1ccc(NC(=O)C2CCCCC2)c(O)c1	0	4	3	6	-22	15	·
O=C1CC(c2ccc3c(c2)OCO3)CN1 (stereo not given)	5	-5	-1	24	-21	38*	12
CCc1ccc(/C=C2/SC(=S)N(CCC(=O)Nc3cccnc3)C2=O)cc1	8	-9	-2	22	-1	77*	67*
COc1ccccc1Cn1c(=O)c2ccccc2n2c(Sc3ncnc4sccc34)nnc12	16	-12	21	14	19	35*	18
Cc1ccc2nc(NC(=O)c3ccc(Br)o3)sc2c1	35	-17	48	-103	-1	-277	-284
Nc1ccccc1SCC(=O)Nc1nc(-c2ccccc2)cs1	1	11	13	23	-9	47*	40*
COC(=O)Nc1nc2ccc(C(=O)c3cccs3)cc2[nH]1	-28	·	-34	45	-9	i	-107
Cc1ccc(C(=O)c2coc3ccc(O)cc23)cc1	19	-9	24	-133	-1	-254	-323
Cc1ccc(C(=O)NC(=S)Nc2ccc(NC(=O)c3cccc(Cl)c3)cc2)cc1	3	-6	6	-26	-32	-305	13
CN(Cc1c(F)cccc1Cl)C(=O)CNC(=O)c1cccs1	13	2	34	-57	-9	-28	·
CCOc1ccc(C(=O)C2CCN(CC(=O)Nc3ccccc3N3CCOCC3)CC2)cc1	14	-4	-4	1	18	-10	·
O=C(Nc1cccc(Br)c1)c1ccc2c(c1)SC1=NS(=O)(=O)CCN12	·	·	·	-1	·	46*	41*
Cc1ccc(S(=O)(=O)Nc2ccc(C(=O)NCCCN3CCOCC3)cc2)cc1[N+](=O)[O-]	-5	·	-1	14	-8	3	·
COc1ccc2c(-c3ccc(S(N)(=O)=O)cc3)c(-c3ccc(S(C)(=O)=O)cc3)sc2c1	·	·	·	-2	·	9	·
COc1ccccc1OCC(=O)Nc1ccc(S(=O)(=O)N2CCN(C)CC2)cc1	-1	-4	5	3	-14	6	·
COc1cc(C[C@@H]2C(=O)OC[C@H]2Cc2ccc(OC)c(OC)c2)ccc1O	·	·	·	42	·	85*	70*
CN(C)CCCNC(=O)C[C@H]1C[C@H](C(=O)N2CCOCC2)[C@@]2(C)c3[nH]c4ccc(Cl)cc4c3CCN2C1=O	·	·	·	·	·	10	·
COc1cc(/C=C/C(=O)OCC(=O)NCc2cccs2)ccc1OCC#N	-14	-1	-12	15	1	24	·
Cc1cc(NC(=O)CCCN2C(=O)/C(=C/c3ccccc3Cl)SC2=S)no1	-3	-5	11	18	4	60*	68*
Cc1ccc2c(CC(=O)N(C)c3c(N)n(Cc4ccccc4)c(=O)[nH]c3=O)coc2c1	-22	·	0	4	2	8	·
COc1cc(/C=N\Nc2nc3ccccc3o2)cc(OC)c1OC	12	-5	25	-26	0	-35	·
COc1ccc(/C=C2\SC(=S)N(CCC(=O)Nc3ccc(C(=O)O)cc3)C2=O)cc1OC	-10	-18	-27	-12	-2	35*	31*
CCC(=O)Nc1ccc2oc(-c3cccc(C)c3)nc2c1	·	-2	·	-127	·	-317	-395
C/C(=N/NC(=O)c1ccc(C)nc1)c1ccc2c(c1)CCCC2	3	-12	-14	11	-18	-19	·
COc1ccc(OC)c(NC(=O)CSc2nnc(NC(=O)c3ccco3)s2)c1	-3	2	5	13	11	-12	·
SMILES	HSF1 inh	GPR7 antagonist	HSF-1 act	Jurkat NFkB inh	T cruzi inh	697 NFkB inh	697 NFkB conf
COc1ccc(-c2nn(C)c3sc(C(=O)N4CCOCC4)cc23)cc1OC	-7	-3	-14	16	-10	37*	4
Cn1c(=O)cc(OCCCC(=O)N2CCCCC2)c2ccccc21	7	-3	3	-10	7	39*	42*
CCOc1ccc(C2c3cc(OC)c(OC)cc3CC(=O)N2c2ccccc2)cc1 (stereo not given)	4	-6	18	-12	17	11	·
N#Cc1ccc(OCC(=O)N(C2CCCCC2)C2CCS(=O)(=O)C2)cc1 (stereo not given)	·	·	·	-2	·	-1	·
CCOC(=O)CN1CC23C=CC(O2)C(C(=O)NC2CCCC2)C3C1=O (stereo not given)	-6	-8	-17	-3	-12	14	·
Cn1cnnc1Sc1ccc(C(=O)NCCC(c2ccccc2)c2ccccc2)cc1[N+](=O)[O-]	1	6	-14	-6	47	-8	·
COc1ccccc1CN1CC(C(=O)NCCN2CCOC2=O)CCC1=O (stereo not given)	1	-1	-8	-6	-3	1	·
O=C(NCC1(c2ccccc2)CCCC1)c1ccc(Br)o1	-3	-12	14	-2	2	-6	·
COc1ccc(OC)c(-c2cc(C(=O)NCc3ccc(Cl)cc3)no2)c1	-2	-13	-4	-1	14	6	·
CCOC(=O)C(C)c1n[nH]c(=O)c2ccccc12 (stereo not given)	11	-13	16	-1	-26	38*	12
CC(=O)CCSc1ncnc2sc(-c3ccccc3)cc12	3	15	16	-126	-4	-336	-164
O=C(Nc1ccc(CN2CCCCC2)cc1)Nc1ccccc1Cl	19	12	29	-77	-27	-3	·
Cc1ccccc1SCC(=O)OCC(=O)Nc1sccc1C(N)=O	-1	18	2	-4	1	20	·
Brc1ccc(-c2ncc(-c3ccccc3)cn2)cc1	15	3	28	-150	3	-289	-210
CCn1c(=O)cc(SCC(=O)Nc2ccc(OC)c(OC)c2)c2ccccc21	3	2	4	12	2	17	·
CCCCc1cc(=O)oc2cc(OCC(=O)N(CC)CC)ccc12	2	11	20	9	13	39*	21
O=C(Cn1c(-c2ccccc2)c[n+]2ccsc12)c1ccc(Br)cc1	7	-9	2	-23	36	-33	·
Cc1ccc(NC(=O)c2cc3c(s2)CCCC3)cc1	34	-8	?	-144	-9	-146	·
CCCc1c(NC(=O)Nc2ccc(F)cc2)cnn1-c1ccccc1	2	-20	18	-65	1	i	i
COc1ccc(-n2c(Cc3ccccc3)nnc2SCc2ccc([N+](=O)[O-])cc2)cc1	16	5	29	-2	13	-9	·
CC(c1ccco1)N(C(=O)c1cc(Cl)cc(Cl)c1)c1ccccn1 (stereo not given)	8	-15	16	-2	11	10	·
